How the values were obtained:
[1] = target: T1, COX1 (Prostaglandin G/H synthase 1) (Ovis aries, UniProt P05979); test: Inhibition of sheep COX1 at 10 uM assessed as reduction in PGE2 formation using arachidonic acid as substrate by enzyme immunoassay relative to control; details: probe arachidonic acid
T1 sequence (P05979 whole entry): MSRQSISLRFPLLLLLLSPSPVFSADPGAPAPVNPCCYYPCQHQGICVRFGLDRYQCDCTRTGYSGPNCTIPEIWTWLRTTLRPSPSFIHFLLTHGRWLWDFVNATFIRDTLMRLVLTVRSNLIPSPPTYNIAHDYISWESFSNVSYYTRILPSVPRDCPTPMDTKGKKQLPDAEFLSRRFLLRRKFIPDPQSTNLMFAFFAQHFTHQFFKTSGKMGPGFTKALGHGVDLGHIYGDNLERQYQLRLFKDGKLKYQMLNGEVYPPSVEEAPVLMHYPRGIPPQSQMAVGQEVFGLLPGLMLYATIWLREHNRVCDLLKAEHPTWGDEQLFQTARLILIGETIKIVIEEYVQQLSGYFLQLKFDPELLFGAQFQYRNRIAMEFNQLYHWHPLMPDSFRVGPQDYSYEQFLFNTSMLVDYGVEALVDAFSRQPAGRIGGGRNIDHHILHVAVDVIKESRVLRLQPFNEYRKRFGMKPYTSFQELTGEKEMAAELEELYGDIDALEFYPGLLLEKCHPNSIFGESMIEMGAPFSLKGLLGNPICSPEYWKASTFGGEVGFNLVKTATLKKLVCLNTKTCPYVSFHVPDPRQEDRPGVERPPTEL
Procedure, shortened: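 Recombinant ovine COX-1, test agent at 10 μM, arachidonic acid as substrate. PGE2 formed is measured by competitive EIA (PGE2–acetylcholinesterase tracer, monoclonal anti-PGE2, Ellman's reagent, absorbance 412 nm) and quantified from an 8-point PGE2 standard curve. Result given as % inhibition of enzyme activity.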

[2] = system: Platelet; test: Antiplatelet activity in human platelet rich plasma assessed as inhibition of arachidonic acid-induced platelet aggregation at 100 uM preincubated for 5 mins followed by arachidonic acid addition measured for 3 mins by aggregometric analysis relative to control; type: functional
Procedure, shortened: (§1)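 Citrated venous blood (3.2% citrate, 1:9) from healthy donors free of antiplatelet drugs for 10 days; PRP from 800 rpm 10 min spin, PPP from 1500 rpm 10 min; count set to 3.8 × 10^5 platelets […]. PRP stirred at 1100 rpm, 37 °C; compound in DMSO (1% carrier) 5 min before agonist (AA final 700 μM; collagen 5 μg ml−1). Turbidimetric read, triplicate; % inhibition versus DMSO-treated maximum aggregation.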

[3] = system: MCF7; test: Cytotoxicity against human MCF7 cells after 72 hrs by SRB assay; type: functional, cell-based
Procedure, shortened: (§2)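 Cells cultured in DMEM with 10% FBS, 1% non-essential amino acids, penicillin/streptomycin, 37 °C, 5% CO2. 2000–3000 cells per well seeded, grown 24 h, then exposed 72 h to compound (DMSO) at 40, 20, 10, 5, 2.5 μM. TCA fixation, 0.4% SRB stain, unbound dye washed off with 1% acetic acid, bound dye dissolved in 10 mM Tris base, absorbance 515 nm. IC50 against DMSO controls, triplicate.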

[4] = system: Huh-7; test: Cytotoxicity against human HuH7 cells after 72 hrs by SRB assay; type: functional, cell-based; procedure, shortened: as §2
[5] = system: HCT-116; test: Cytotoxicity against human HCT116 cells after 72 hrs by SRB assay; type: functional, cell-based; procedure, shortened: as §2
[6] = system: Platelet; test: Antiplatelet activity in human platelet rich plasma assessed as inhibition of collagen-induced platelet aggregation at 100 uM preincubated for 5 mins followed by arachidonic acid addition measured for 3 mins by aggregometric analysis relative to control; type: functional; procedure, shortened: as §1
[7] = system: Platelet; test: Antiplatelet activity in human platelet rich plasma assessed as inhibition of arachidonic acid-induced platelet aggregation preincubated for 5 mins followed by arachidonic acid addition measured for 3 mins by aggregometric analysis; type: functional, cell-based
[8] = Homo sapiens, Huh-7, 72 h, read-out: IC50
[9] = Homo sapiens, HCT-116, 72 h, read-out: IC50
[10] = Homo sapiens, MCF7, 72 h, read-out: IC50

Row | inhibition at 10 µM [1] [%] | IC50 [7] [µM] | SMILES | inhibition at 100 µM [2] [%] | IC50 ([3]; mcf7) | IC50 [4, 8] [µM] | IC50 [5, 9] [µM] | inhibition at 100 µM [6] [%] | IC50 ([4]; huh-7) | IC50 ([5]; hct-116) | IC50 [3, 10] [µM]
1 | 13.1 | 49.8 | CS(=O)(=O)c1ccc(-n2cc(/C=C/C(=O)NCc3cccnc3)c(-c3cccnc3)n2)cc1 | 90 | Not Active |  |  | 64.1 | Not Active | Not Active | 
2 | 7.95 | 21.4 | CS(=O)(=O)c1ccc(-n2cc(/C=C/C(=O)NCCc3ccncc3)c(-c3cccnc3)n2)cc1 | 100 | Not Active | 38.7 | 19.8 | 71.8 |  |  | 
3 | 40.5 |  | CS(=O)(=O)c1ccc(-n2cc(/C=C/C(=O)NCCCn3ccnc3)c(-c3cccnc3)n2)cc1 | 82.4 | Not Active |  |  | 52.6 | Not Active | Not Active | 
4 | 10.7 |  | CS(=O)(=O)c1ccc(-n2cc(/C=C/C(=O)NCc3ccccn3)c(-c3cccnc3)n2)cc1 | 8.92 | Not Active | 24.7 | 27 | 59.8 |  |  | 
5 | 3.21 |  | O=C(/C=C/c1cn(-c2ccccc2)nc1-c1cccnc1)NCCc1ccccn1 | 3.68 |  | 18.9 | 14.2 | 21.9 |  |  | 24.9
6 | 5.96 | 78.3 | O=C(/C=C/c1cn(-c2ccccc2)nc1-c1ccncc1)NCc1ccccn1 | 100 | Not Active | 14.7 | 20.4 | 41.6 |  |  | 
7 | 11.6 |  | O=C(/C=C/c1cn(-c2ccccc2)nc1-c1cccnc1)NCc1ccncc1 | 4.54 | Not Active | 24.4 |  | 36.6 |  | Not Active | 

Further lines, the compound ahead of its results:

Row | SMILES | inhibition at 10 µM [1] [%] | IC50 [7] [µM] | inhibition at 100 µM [2] [%] | IC50 ([3]; mcf7) | IC50 [4, 8] [µM] | IC50 [5, 9] [µM] | inhibition at 100 µM [6] [%] | IC50 ([4]; huh-7) | IC50 ([5]; hct-116) | IC50 [3, 10] [µM]
8 | O=C(/C=C/c1cn(-c2ccccc2)nc1-c1cccnc1)NCCc1ccncc1 | 10.2 |  | 11.3 | Not Active | 14.5 | 26.7 | 75.9 |  |  | 
9 | CC(=O)Oc1ccccc1C(=O)O [ASPIRIN] |  | 7.7 | 100 |  |  |  | 100 |  |  | 
10 | O=C(/C=C/c1cn(-c2ccccc2)nc1-c1ccncc1)NCc1cccnc1 | 13.7 |  | 43.3 | Not Active |  | 14.6 | 63.4 | Not Active |  | 
11 | Cc1nccn1CCCNC(=O)/C=C/c1cn(-c2ccccc2)nc1-c1cccnc1 | 0.32 |  | 1.24 |  | 13.4 | 21.4 | 60.3 |  |  | 25.1
12 | O=C(/C=C/c1cn(-c2ccccc2)nc1-c1cccnc1)NCCCn1ccnc1 | 0.12 |  | 16.1 |  | 14.3 | 17.6 | 86.5 |  |  | 15.4
13 | O=C(/C=C/c1cn(-c2ccccc2)nc1-c1cccnc1)NCCc1cccnc1 | 0.45 |  | 0 |  | 8.1 | 16.9 | 76.6 |  |  | 30.8
14 | Cc1nccn1CCNC(=O)/C=C/c1cn(-c2ccccc2)nc1-c1cccnc1 | 2.46 |  | 0 |  | 25.6 | 20 | 15.5 |  |  | 21.8
15 | O=C(/C=C/c1cn(-c2ccccc2)nc1-c1ccncc1)NCCCn1ccnc1 | 12.6 | 33.6 | 90.6 | Not Active | 6.8 | 18.5 | 88.9 |  |  | 

Source: ChEMBL document CHEMBL4257497, “Design, synthesis and biological evaluation of novel 1,3-diarylpyrazoles as cyclooxygenase inhibitors, antiplatelet and anticancer agents” (Medchemcomm, 2018)
